Test results published in PMC6894423 (Journal of molecular and cellular cardiology, 2019).
Entries after “also recorded” stand apart in the source; their conditions may differ.

Assays:
mAb TnI-1 = experiment: Competitive ELISA affinity titration against mAb TnI-1; type: binding; settings: compared with wild type at ~0.1 μM (Figure 8)
In short: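 Wells coated overnight at 4°C with purified bovine cardiac TnI in pH 7.0 PIPES/KCl/MgCl2 buffer, then blocked with 1% BSA. mAb TnI-1 was added at a preset sub-maximal level together with serial dilutions of biologically or chemically made peptide. Detection used HRP anti-mouse IgG and H2O2-ABTS, read at 420 nm every 5 min for 30 min. Triplicate wells; each assay repeated.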

[1] = system: skinned mouse EDL muscle fibers; experiment: Force-pCa contractility of skinned mouse EDL muscle fibers; type: cell-based; settings: 20 μM peptide; sarcomere length 2.7 μm; 15°C; N = 4
In short: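 Whole EDL from adult C57BL/6 mice was split along the fibres in relaxing buffer and stored at −20°C in 50% glycerol buffer. Fibres were mounted on T-clips, further skinned 20 min in 1% Triton X-100 and set to sarcomere length 2.7 μm. Force was read at pCa 6.5–4.5 at 15°C, before and after adding 20 μM peptide; curves were Hill-fitted.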

[2] = system: skinned mouse ventricular papillary muscle; experiment: Force-pCa contractility of skinned mouse ventricular papillary muscle; type: cell-based; settings: 20 μM peptide, 15°C
In short: (§1)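 Left ventricular papillary muscle was cryosectioned at 35 μm, cut into 140–150 μm strips and stored at −20°C in glycerol relaxing buffer. Strips were clip-mounted, skinned 20 min in 1% Triton X-100 and set to sarcomere length 2.0 or 2.3 μm. Isometric force was read at pCa 6.5–4.5 at 15°C, then repeated with 20 μM peptide. Curves were Hill-fitted and compared by paired t-test.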

[3] = system: skinned rat ventricular papillary muscle; experiment: Force-pCa contractility of skinned rat ventricular papillary muscle; type: cell-based; settings: 20 μM peptide, 15°C
In short: as §1

[4] = target: bovine cardiac α-tropomyosin (bovine, UniProt Q5KR49 1-284); experiment: ELISA

## HcTnI-C27-H: R192H mutant of the C-terminal 27 amino acid peptide of human cardiac TnI (ENREVGDWHKNIDALSGMEGRKKKFES; left off: Tx3 metal-binding tag, N-terminal, cleaved | SUMO, N-terminal, cleaved)
mAb TnI-1
  Effect on competition for mAb TnI-1 compared with wild type peptide: only minimum effect

## HcTnI-C27: C-terminal 27 amino acid peptide of human cardiac TnI (ENREVGDWRKNIDALSGMEGRKKKFES; left off: Tx3 metal-binding tag, N-terminal, cleaved | SUMO, N-terminal, cleaved)
[1]
  Effect on myofilament Ca^2+ sensitivity, mouse EDL: myofilament Ca^2+-desensitization effect predominantly in the activated state; also recorded: decreases in myofilament Ca^2+ sensitivity in the activated state at higher Ca^2+ concentrations
  Maximum force production, mouse EDL: without change of maximum force production
[2]; SL 2.0 μm and 2.3 μm
  Effect on force-pCa curves, mouse cardiac, both sarcomere lengths: right-shifts of the force-pCa curves
[2]; sarcomere length 2.0 μm, N = 3
  Effect on Ca^2+-sensitivity (force-pCa curve), mouse cardiac, SL 2.0 μm: more obvious at sarcomere length of 2.0 μm in the activated state; also recorded: decreased Ca^2+-sensitivity
  Effect on cooperativity (n), mouse cardiac, SL 2.0 μm: significantly lowered cooperativity
[2]; sarcomere length 2.3 μm, n = 4
  Effect on Ca^2+-sensitivity (force-pCa curve), mouse cardiac, SL 2.3 μm: decreased Ca^2+-sensitivity
[3]; SL increased from 2.0 μm to 2.3 μm
  Effect on Ca^2+-sensitization by increasing sarcomere length, rat: completely diminishing the Ca^2+-sensitization effect; also recorded: diminished the Ca^2+-sensitization effect
[3]; sarcomere length 2.0 μm, pH 7.0, N = 4
  Effect on cooperativity (n), rat, SL 2.0 μm: small effect on lowering pCa50 and cooperativity
[3]; sarcomere length 2.3 μm, pH 7.0, n = 3
  Effect on cooperativity (n), rat, SL 2.3 μm: significantly decreased Ca^2+ sensitivity and cooperativity (n)

## ENREVGDWRKNIDALSGMEGRKKKFES (peptide, UniProt P19429 184-210, looked up) [C-terminal 27 amino acid peptide of human cardiac TnI (HcTnI-C27), free peptide]
[4]
  binding result: binds
